Tests used:
[1] = test system: A549; experiment: Growth inhibition of human A549 cells by MTT assay; format: functional, cell-based
How it was run: (§1)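 MTT viability. Cells seeded for 24 h, then exposed to compound for 48 h in DMEM/F-12 or DMEM with 5% FBS. Vehicle controls received matching DMSO. MTT added at 0.5 mg/mL for 3 h at 37 °C. Formazan dissolved in DMSO and absorbance read at 570 nm.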

[2] = test system: Hep 3B2; experiment: Growth inhibition of human Hep3B cells by MTT assay; format: functional, cell-based; how it was run: as §1
[3] = test system: MCF7; experiment: Growth inhibition of human MCF7 cells by MTT assay; format: functional, cell-based; how it was run: as §1
[4] = molecular target: T1, Prostaglandin G/H synthase 1 (Ovis aries, UniProt P05979); experiment: Inhibition of ovine COX1 assessed as reduction in PGH2 formation by measuring PGF2alpha by colorimetric assay
T1 sequence (P05979 whole entry): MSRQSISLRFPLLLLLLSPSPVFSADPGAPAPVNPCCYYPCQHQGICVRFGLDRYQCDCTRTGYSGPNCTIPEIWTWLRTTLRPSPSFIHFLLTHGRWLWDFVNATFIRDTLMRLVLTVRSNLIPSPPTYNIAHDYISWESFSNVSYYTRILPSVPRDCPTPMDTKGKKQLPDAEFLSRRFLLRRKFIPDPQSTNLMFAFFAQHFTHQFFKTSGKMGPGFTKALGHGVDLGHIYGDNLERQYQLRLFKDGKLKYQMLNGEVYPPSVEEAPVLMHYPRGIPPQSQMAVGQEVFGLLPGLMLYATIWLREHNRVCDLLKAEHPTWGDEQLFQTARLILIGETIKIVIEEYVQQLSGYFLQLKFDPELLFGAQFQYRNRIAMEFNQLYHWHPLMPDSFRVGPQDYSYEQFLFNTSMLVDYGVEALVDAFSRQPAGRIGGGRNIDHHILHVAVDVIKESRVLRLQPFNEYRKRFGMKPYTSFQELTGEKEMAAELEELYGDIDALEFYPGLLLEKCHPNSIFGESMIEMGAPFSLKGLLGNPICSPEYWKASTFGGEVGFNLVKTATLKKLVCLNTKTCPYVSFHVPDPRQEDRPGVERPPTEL
How it was run: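 Colorimetric COX inhibitor screening kit run per the manufacturer, using ovine COX-1. IC50 calculated from three determinations.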

[5] = test system: MCF7; experiment: Anticancer activity against human MCF7 cells; format: functional, cell-based
[6] = test system: PC-3; experiment: Anticancer activity against human PC3 cells; format: functional, cell-based

| Compound | IC50 [1] | IC50 [2] | IC50 [3] | IC50 [4] | IC50 [5] | IC50 [6] |
| --- | --- | --- | --- | --- | --- | --- |
| Cc1ccc(NC(=O)c2c(N=Cc3cccs3)c(C#N)c3n2CCC3)cc1 | 11.4 µM | 13.8 µM | 5.35 µM | 10.4 µM |  |  |
| N#Cc1c(N=Cc2cccs2)c(C(=O)Nc2ccccc2)n2c1CCC2 | 12.5 µM | 18.6 µM | 6.97 µM | 4.96 µM |  |  |
| N#Cc1c(N=Cc2cccnc2)c(C(=O)Nc2ccc(Cl)cc2)n2c1CCC2 | 23 µM | 31.2 µM | 22.5 µM | 5.78 µM |  |  |
| N#Cc1c(/N=C/c2ccc([N+](=O)[O-])cc2)c(C(=O)Nc2cc(Cl)cc(Cl)c2)n2c1CCC2 | 16.2 µM | 14 µM | 7.9 µM |  | 7.9 µM | 8.54 µM |
| N#Cc1c(N=Cc2ccco2)c(C(=O)Nc2ccc(Cl)cc2)n2c1CCC2 | 28.4 µM | 27.5 µM | 15.7 µM | 8.41 µM |  |  |
| N#Cc1c(N=Cc2ccco2)c(C(=O)Nc2ccccc2)n2c1CCC2 | 9.75 µM | 12.8 µM | 8.35 µM | 6.54 µM |  |  |
| N#Cc1c(N=Cc2ccc3ccccc3c2)c(C(=O)Nc2ccc(Cl)cc2)n2c1CCC2 | 11.2 µM | 12.5 µM | 9.82 µM | 10.6 µM |  |  |
